Laboratory results: ChEMBL document CHEMBL1124408, “3-aminopyridazine derivatives with atypical antidepressant, serotonergic, and dopaminergic activities” (J Med Chem, 1989)

Experiments:
Assay type in all cases: functional
Mus musculus [1] = test: Ability to modify turning behavior of mice after intraperitoneal administration; conditions: ip, read-out: MED
Outline: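 Female CD1 mice (25-30 g) were lesioned by stereotaxic injection of 6-OHDA (10 μg in 1 μL saline with 1 mg/mL ascorbic acid) into the right striatum under pentobarbitone (60 mg/kg ip). Seven days later, drug in distilled water/gum tragacanth was given ip at multiple doses (7-20 mice/dose). Ipsilateral turns were counted for 2 min starting 30 min post-dose.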

Mus musculus [2] = test: Serotonergic activity was determined by measuring the potentiation of 5-hydroxytryptophan in mice upon ip administration
Outline: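 Drug was injected ip in distilled water/gum tragacanth to female CD1 mice (18-22 g) at multiple doses (7-20 mice/dose), 30 min before a threshold dose of L-5-HTP (200 mg/kg ip). Mice were held singly in small cages, and tremor was scored all-or-none over the 20 min after L-5-HTP.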

Mus musculus [3] = test: Compound was tested for antidepressant activity against reserpine induced ptosis in mice after intraperitoneal administration.; value ranges from 2.2-2.4; conditions: ip
Outline: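 Female CD1 mice (18-22 g) received the drug in distilled water/gum tragacanth ip at multiple doses (7-20 mice/dose), given together with reserpine (2 mg/kg iv). One hour later, palpebral ptosis (half or more of the lid closed) was scored all-or-none. Screening dose was at most 50% of the seizure threshold dose.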

CN(C)CCCN1c2ccccc2CCc2ccccc21 [IMIPRAMINE]
minimal effective dose (Mus musculus [1]): > 20 mg/kg | ED50 (Mus musculus [2]): > 30 mg/kg | ED50 (Mus musculus [3]): 2.3 mg/kg
